Test results as given in ChEMBL document CHEMBL1121696, “Antimicrobial 3-methyleneflavanones” (1981).
Values after ≈ are worked out from the molar mass of the structure shown. Blank lines part the entries; values can stand above or below the compound they belong to.

Tests used:
Trichophyton benhamiae [1] = assay: Compound was tested for the antimicrobial activity against Trichophyton mentagrophytes (ATCC 4807); Range is 12.5-50; type: functional, Arthroderma benhamiae
In short: (§1)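 Spores came from Eugon agar slants grown 1 week at 32 °C, suspended at 10⁶/mL in Eugon broth or saline, and applied by Steers replicator. The lowest inhibitory concentration was read after 48-72 h at 32 °C.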

Candida albicans [2] = assay: Compound was tested for the antimicrobial activity against Candida albicans (ATCC 10231, NRRL Y-477); Range is 100 to >100; type: functional
In short: (§2)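 Agar dilution MIC. Stocks and twofold serial dilutions in DMF or 50% aqueous DMF were mixed 1:100 into molten Eugon agar, giving final 100, 50, 25, 12.5, 6.2, 3.1 mcg/mL (further dilutions sometimes) and ≤1% DMF. Inocula came from 24 h Eugon agar slants at 32 °C, suspended at 10⁶ cells/mL and applied with a Steers replicator. MIC (lowest concentration inhibiting growth) was read after 24 h at 32 °C.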

Candida albicans [3] = assay: Antimicrobial activity against Candida albicans (ATCC 10231, NRRL Y-477); type: functional; in short: as §2
Enterococcus faecalis [4] = assay: Antimicrobial activity against Streptococcus faecalis (ATCC 10541); type: functional; in short: as §2
Trichophyton benhamiae [5] = assay: Compound was tested for the antimicrobial activity against Trichophyton mentagrophytes (ATCC 4807); Range is 50 to >100; type: functional, Arthroderma benhamiae; in short: as §1
Aspergillus niger = assay: Antimicrobial activity against Aspergillus niger (ATCC 16404); type: functional; in short: as §1
Staphylococcus aureus [6] = assay: Compound was tested for the antimicrobial activity against Staphylococcus aureus (ATCC 6538, NRRL B2747); Range is 50-100; type: functional; in short: as §2
Staphylococcus aureus [7] = assay: Antimicrobial activity against Staphylococcus aureus (ATCC 6538, NRRL B2747); Range is <3.1-6.2; type: functional; in short: as §2
Trichophyton benhamiae [8] = assay: Compound was tested for the antimicrobial activity against Trichophyton mentagrophytes (ATCC 4807); Range is <3.1-12.5; type: functional, Arthroderma benhamiae; in short: as §1
Trichophyton benhamiae [9] = assay: Antimicrobial activity against Trichophyton mentagrophytes (ATCC 4807); type: functional, Arthroderma benhamiae; in short: as §1
Staphylococcus aureus [10] = assay: Antimicrobial activity against Staphylococcus aureus (ATCC 6538, NRRL B2747); type: functional; in short: as §2
Trichophyton benhamiae [11] = assay: Compound was tested for the antimicrobial activity against Trichophyton mentagrophytes (ATCC 4807); Range is 12.5-25; type: functional, Arthroderma benhamiae; in short: as §1
Candida albicans [12] = assay: Compound was tested for the antimicrobial activity against Candida albicans (ATCC 10231, NRRL Y-477); Range is 50 to >100; type: functional; in short: as §2
Enterococcus faecalis [13] = assay: Compound was tested for the antimicrobial activity against Streptococcus faecalis (ATCC 10541); Range is 25-50; type: functional; in short: as §2
Trichophyton benhamiae [14] = assay: Compound was tested for the antimicrobial activity against Trichophyton mentagrophytes (ATCC 4807); Range is <3.1-25; type: functional, Arthroderma benhamiae; in short: as §1
Trichophyton benhamiae [15] = assay: Compound was tested for the antimicrobial activity against Trichophyton mentagrophytes (ATCC 4807); Range is 100 to >100; type: functional, Arthroderma benhamiae; in short: as §1
Trichophyton benhamiae [16] = assay: Compound was tested for the antimicrobial activity against Trichophyton mentagrophytes (ATCC 4807); Range is 6.2-12.5; type: functional, Arthroderma benhamiae; in short: as §1
Staphylococcus aureus [17] = assay: Compound was tested for the antimicrobial activity against Staphylococcus aureus (ATCC 6538, NRRL B2747); Range is 0.25-0.5; type: functional; in short: as §2
Staphylococcus aureus [18] = assay: Compound was tested for its antimicrobial activity against Staphylococcus aureus(9-195); type: functional; in short: as §2
Enterococcus = assay: Compound was tested for its antimicrobial activity against Enterococcus (9-25)
Staphylococcus aureus [19] = assay: Compound was tested for its antimicrobial activity against Staphylococcus aureus(9-267); type: functional; in short: as §2
Cutibacterium acnes = assay: Compound was tested for its antimicrobial activity against Propionibacterium acnes (ATCC 6919); type: functional
In short: (§3)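 Anaerobic bacteria were grown 72 h at 32 °C in fluid thioglycollate medium and used undiluted to inoculate, by Steers replicator, Eugon agar containing serial twofold compound dilutions made in DMF or 50% aqueous DMF (final 100 to 3.1 mcg/mL, ≤1% DMF). MIC was read after 72 h of anaerobic incubation (Gas-Pak jar) at 37 °C.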

[20] = test system: Staphylococcus epidermidis; assay: Compound was tested for its antimicrobial activity against Staphylococcus epidermidis (ATCC 12228); type: functional; in short: as §2
Enterococcus faecalis [21] = assay: Compound was tested for its antimicrobial activity against Streptococcus faecalis (ATCC 10541); type: functional; in short: as §2
Staphylococcus aureus [22] = assay: Compound was tested for its antimicrobial activity against Staphylococcus aureus (NRRL B2747); type: functional; in short: as §2
Staphylococcus aureus [23] = assay: Compound was tested for its antimicrobial activity against Staphylococcus aureus (ATCC 151); type: functional; in short: as §2
Bacillus subtilis = assay: Compound was tested for its antimicrobial activity against Bacillus subtilis (ATCC 6633); type: functional; in short: as §2
Trichophyton benhamiae [24] = assay: Compound was tested for the antimicrobial activity against Trichophyton mentagrophytes (ATCC 4807); Range is 6.1-12.5; type: functional, Arthroderma benhamiae; in short: as §1
Staphylococcus aureus [25] = assay: Compound was tested for its antimicrobial activity against Staphylococcus aureus (9-267); type: functional; in short: as §2
Staphylococcus aureus [26] = assay: Compound was tested for its antimicrobial activity against Staphylococcus aureus (ATCC 6538); type: functional; in short: as §2
Staphylococcus aureus [27] = assay: Compound was tested for its antimicrobial activity against Staphylococcus aureus (9-195); type: functional; in short: as §2
[28] = test system: Clostridium acetobutylicum; assay: Compound was tested for its antimicrobial activity against Clostridium acetobutylicum (ATCC 824); type: functional; in short: as §3
[29] = Compound was tested for its antimicrobial activity against Sarcina subflava (ATCC 7468); type: functional; in short: as §2

MIC (Trichophyton benhamiae [1]): 12.5 µg/mL (≈ 31.7 µM) | MIC (Candida albicans [2]): > 100 µg/mL
SMILES: C=C1C(=O)c2cc(Br)ccc2OC1c1ccc(Br)cc1 (stereo not given)

MIC (Candida albicans [3]): > 100 µg/mL | MIC (Enterococcus faecalis [4]): > 100 µg/mL | MIC (Trichophyton benhamiae [5]): > 50 µg/mL | MIC (Aspergillus niger): > 100 µg/mL | MIC (Staphylococcus aureus [6]): 50 µg/mL (≈ 198 µM)
SMILES: C=C1C(=O)c2ccccc2SC1c1ccccc1 (stereo not given)

MIC (Staphylococcus aureus [7]): < 3.1 µg/mL | MIC (Trichophyton benhamiae [8]): < 3.1 µg/mL
SMILES: C=C1C(=O)c2ccccc2OC1c1cccc(Cl)c1 (stereo not given)

MIC (Trichophyton benhamiae [9]): > 100 µg/mL | MIC (Candida albicans [3]): > 100 µg/mL | MIC (Enterococcus faecalis [4]): > 100 µg/mL | MIC (Staphylococcus aureus [10]): > 100 µg/mL | MIC (Aspergillus niger): > 100 µg/mL
SMILES: O=C1/C(=C/Cl)C(c2ccccc2)Oc2ccccc21 (stereo not given)

MIC (Staphylococcus aureus [7]): < 3.1 µg/mL | MIC (Trichophyton benhamiae [11]): 12.5 µg/mL (≈ 42.8 µM) | MIC (Candida albicans [12]): > 50 µg/mL | MIC (Enterococcus faecalis [13]): 25 µg/mL (≈ 85.5 µM)
SMILES: C=C1C(=O)c2ccccc2OC1c1ccc(C(C)(C)C)cc1 (stereo not given)

MIC (Trichophyton benhamiae [14]): < 3.1 µg/mL | MIC (Staphylococcus aureus [10]): < 3.1 µg/mL
SMILES: C=C1C(=O)c2ccccc2OC1c1ccc(Cl)cc1 (stereo not given)

MIC (Candida albicans [3]): > 100 µg/mL | MIC (Enterococcus faecalis [4]): > 100 µg/mL | MIC (Staphylococcus aureus [10]): 50 µg/mL (≈ 159 µM) | MIC (Trichophyton benhamiae [15]): > 100 µg/mL | MIC (Aspergillus niger): > 100 µg/mL
SMILES: C=C1C(=O)c2cc(Br)ccc2OC1c1ccccc1 (stereo not given)

MIC (Trichophyton benhamiae [16]): 6.2 µg/mL (≈ 26.2 µM) | MIC (Aspergillus niger): 100 µg/mL (≈ 423 µM)
SMILES: C=C1C(=O)c2ccccc2OC1c1ccccc1 (stereo not given)

MIC (Trichophyton benhamiae [9]): 100 µg/mL (≈ 358 µM) | MIC (Candida albicans [3]): > 100 µg/mL | MIC (Enterococcus faecalis [4]): > 100 µg/mL | MIC (Staphylococcus aureus [10]): > 100 µg/mL | MIC (Aspergillus niger): > 100 µg/mL
SMILES: CN(C)/C=C1\C(=O)c2ccccc2OC1c1ccccc1 (stereo not given)

MIC (Staphylococcus aureus [17]): 0.25 µg/mL (≈ 0.8 µM) | MIC (Trichophyton benhamiae [9]): > 100 µg/mL | MIC (Staphylococcus aureus [18]): 0.5 µg/mL (≈ 1.6 µM) | MIC (Enterococcus): 1 µg/mL (≈ 3.2 µM) | MIC (Enterococcus faecalis [4]): 0.78 µg/mL (≈ 2.5 µM) | MIC (Staphylococcus aureus [19]): 0.5 µg/mL (≈ 1.6 µM) | MIC (Cutibacterium acnes): 3.1 µg/mL (≈ 9.92 µM) | MIC [20]: 0.25 µg/mL (≈ 0.8 µM) | MIC (Enterococcus faecalis [21]): 1 µg/mL (≈ 3.2 µM) | MIC (Staphylococcus aureus [22]): 0.5 µg/mL (≈ 1.6 µM) | MIC (Staphylococcus aureus [23]): 0.25 µg/mL (≈ 0.8 µM) | MIC (Bacillus subtilis): 0.25 µg/mL (≈ 0.8 µM)
SMILES: C=C1C(=O)c2ccccc2OC1(c1ccccc1)c1ccccc1

MIC (Staphylococcus aureus [7]): < 3.1 µg/mL | MIC (Trichophyton benhamiae [24]): 6.1 µg/mL (≈ 19.4 µM)
SMILES: C=C1C(=O)c2ccccc2OC1c1ccc(Br)cc1 (stereo not given)

MIC (Staphylococcus aureus [7]): < 3.1 µg/mL | MIC (Enterococcus faecalis [4]): 50 µg/mL (≈ 175 µM) | MIC (Trichophyton benhamiae [16]): 6.2 µg/mL (≈ 21.7 µM) | MIC (Candida albicans [12]): > 50 µg/mL | MIC (Aspergillus niger): > 100 µg/mL
SMILES: C=C1C(=O)c2ccccc2OC1c1cccc2ccccc12 (stereo not given)

MIC (Enterococcus): 25 µg/mL (≈ 81.8 µM) | MIC (Staphylococcus aureus [25]): 12.5 µg/mL (≈ 40.9 µM) | MIC (Staphylococcus aureus [26]): 12.5 µg/mL (≈ 40.9 µM) | MIC (Cutibacterium acnes): 25 µg/mL (≈ 81.8 µM) | MIC [20]: 12.5 µg/mL (≈ 40.9 µM) | MIC (Enterococcus faecalis [21]): 12.5 µg/mL (≈ 40.9 µM) | MIC (Staphylococcus aureus [27]): 12.5 µg/mL (≈ 40.9 µM) | MIC (Staphylococcus aureus [22]): 12.5 µg/mL (≈ 40.9 µM) | MIC [28]: < 6.2 µg/mL | MIC (Staphylococcus aureus [23]): 3.1 µg/mL (≈ 10.1 µM) | MIC (Bacillus subtilis): 6.2 µg/mL (≈ 20.3 µM) | MIC [29]: 3.1 µg/mL (≈ 10.1 µM)
SMILES: Oc1c(I)cc(Cl)c2cccnc12 [CLIOQUINOL]

MIC (Trichophyton benhamiae [9]): > 100 µg/mL | MIC (Candida albicans [3]): > 100 µg/mL | MIC (Enterococcus faecalis [4]): > 100 µg/mL | MIC (Staphylococcus aureus [10]): > 100 µg/mL | MIC (Aspergillus niger): > 100 µg/mL
SMILES: C=C(CC)C(=O)c1ccc(OCC(=O)O)c(Cl)c1Cl [ETHACRYNIC ACID]

MIC (Enterococcus): 1 µg/mL (≈ 2.46 µM) | MIC (Staphylococcus aureus [25]): 1 µg/mL (≈ 2.46 µM) | MIC (Staphylococcus aureus [26]): 0.5 µg/mL (≈ 1.23 µM) | MIC (Cutibacterium acnes): 0.06 µg/mL (≈ 0.147 µM) | MIC [20]: 0.5 µg/mL (≈ 1.23 µM) | MIC (Enterococcus faecalis [21]): 0.125 µg/mL (≈ 0.307 µM) | MIC (Staphylococcus aureus [27]): 1 µg/mL (≈ 2.46 µM) | MIC (Staphylococcus aureus [22]): 0.5 µg/mL (≈ 1.23 µM) | MIC [28]: 0.06 µg/mL (≈ 0.147 µM) | MIC (Staphylococcus aureus [23]): 0.5 µg/mL (≈ 1.23 µM) | MIC (Bacillus subtilis): 0.125 µg/mL (≈ 0.307 µM) | MIC [29]: 0.06 µg/mL (≈ 0.147 µM)
SMILES: Oc1c(Cl)cc(Cl)c(Cl)c1Cc1c(O)c(Cl)cc(Cl)c1Cl [HEXACHLOROPHENE]
